{"data": "Measurements of several laboratories", "target": "Serine/threonine-protein kinase 17A (STK17A, Homo sapiens, UniProt Q9UEE5)", "read-out": "enzyme activity", "Sequence (Q9UEE5 1-414, as in one of the studies)": "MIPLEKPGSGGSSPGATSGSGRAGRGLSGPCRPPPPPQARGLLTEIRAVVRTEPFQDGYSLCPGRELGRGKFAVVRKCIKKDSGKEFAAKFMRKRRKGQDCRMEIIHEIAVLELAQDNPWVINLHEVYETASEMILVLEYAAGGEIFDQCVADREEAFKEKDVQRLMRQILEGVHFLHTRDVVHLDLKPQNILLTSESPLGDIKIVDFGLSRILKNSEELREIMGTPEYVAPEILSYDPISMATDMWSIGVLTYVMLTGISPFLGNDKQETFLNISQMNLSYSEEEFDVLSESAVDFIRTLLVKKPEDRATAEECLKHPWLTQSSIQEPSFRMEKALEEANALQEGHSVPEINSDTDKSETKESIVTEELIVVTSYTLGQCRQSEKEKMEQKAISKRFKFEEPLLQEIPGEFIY"}
{"SMILES": "Cc1nn(CC(F)(F)F)cc1Nc1ncc(Br)c(NCCc2cnc[nH]2)n1", "mode": "inhibitor", "method": "radiometric", "tested at": "1 µM", "remaining activity [%]": 63}
{"SMILES": "CCCOc1ccc(OC)c(F)c1C(=O)c1ccc(C(=O)N[C@@H]2CNC[C@H]2NC(=O)c2ccc3[nH]ncc3c2)cc1", "mode": "inhibitor", "tested at": "10 µM", "remaining activity [%]": 7}
{"SMILES": "CCN(CC)c1ccc(C2=NNC(=O)CC2C)cc1[N+](=O)[O-] (centres unmarked)", "mode": "inhibitor", "tested at": "10 µM", "remaining activity [%]": 100}
{"SMILES": "Cc1ccc(C(=O)Nc2ccc(CN3CCN(C)CC3)c(C(F)(F)F)c2)cc1C#Cc1cnc2cccnn12", "tested at": "23.5 nM", "remaining activity [%]": 100}
{"SMILES": "O=C(Nc1cnn(-c2csc(C(=O)NC3COC3)c2)c1)Nc1ccccc1Cl", "mode": "inhibitor", "tested at": "5 µM", "remaining activity [%]": 98.4}
{"SMILES": "Cc1nn(CC(F)(F)F)cc1Nc1ncc(C2CC2)c(NCc2ccc(S(N)(=O)=O)cc2)n1", "mode": "inhibitor", "method": "radiometric", "tested at": "1 µM", "remaining activity [%]": 105}
{"SMILES": "COc1cc(Cl)c(C(=O)N[C@@H](CN[C@H]2CC[C@@H](N)CC2)Cc2ccc(C#N)cc2)cc1-c1ccc(CN[C@H](C)c2ccc(C)cc2)o1", "mode": "inhibitor", "tested at": "1 µM", "remaining activity [%]": 70}
{"SMILES": "CC(C)(C)c1nc2c(s1)c1nc(N)ncc1c1ccc(NS(=O)(=O)c3c(F)cccc3F)c(F)c12", "mode": "inhibitor", "method": "radiometric", "tested at": "1 µM", "remaining activity [%]": 80}
{"SMILES": "Cc1cnc(NC2CCOCC2)nc1-n1cnc(C(=O)NC(CN)c2cc(F)cc(Cl)c2)c1 (centres unmarked)", "mode": "inhibitor", "method": "radiometric", "tested at": "1 µM", "remaining activity [%]": 100}
{"SMILES": "NS(=O)(=O)c1ccc(CNc2nc(Nc3cccc(CN4CCOCC4)c3)ncc2C2CC2)cc1", "mode": "inhibitor", "method": "radiometric", "tested at": "1 µM", "remaining activity [%]": 108}
{"SMILES": "O=C(Nc1cnn(-c2csc(C(=O)NC3COC3)c2)c1)Nc1c(F)cccc1Cl", "mode": "inhibitor", "tested at": "5 µM", "remaining activity [%]": 89.4}
{"SMILES": "O=c1cc(-c2cccc3c2Sc2ccccc2S3)oc(N2CCOCC2)c1", "mode": "inhibitor", "tested at": "0.5 µM", "remaining activity [%]": 98.2}
{"SMILES": "Cc1nn(CC(F)(F)F)cc1Nc1ncc(Br)c(NCc2ccc(S(N)(=O)=O)cc2)n1", "mode": "inhibitor", "method": "radiometric", "tested at": "1 µM", "remaining activity [%]": 93}
{"SMILES": "CC(C)(O)[C@H]1CC[C@H](Nc2ccc3ncc(-c4cccc(C(F)(F)F)c4)n3n2)CC1", "mode": "inhibitor", "tested at": "1 µM", "remaining activity [%]": 106}
